In brackets after ≈: the same amount, converted by molar mass. Activity calls are given as the source filed them. Some results are limits rather than exact numbers.

Six compounds from ChEMBL document CHEMBL3098034, “Synthesis and biological evaluation of α-hydroxyalkylphosphonates as new antimicrobial agents” (Bioorg Med Chem Lett, 2014) can be followed below.

What all share (assay type): functional
In test [1] the test system is Staphylococcus aureus. Briefly: Bactericidal activity against methicillin-resistant Staphylococcus aureus BW61 after 24 hrs by CFU counting assay. The settings on record: BW61, 24 h. The method, boiled down: (§1)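 MBC (lowest concentration killing the pathogen) determined per CLSI specifications, with fosfomycin, ceftriaxone, ciprofloxacin and chloramphenicol run as reference drugs; S. aureus ATCC 29213 used as quality-control strain.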

The subject of test [2] is Staphylococcus aureus. Briefly: Antibacterial activity against Staphylococcus aureus ATCC 29213 at 10 ug by disc diffusion method. As to conditions: for zone of inhibition at 10 µg/disc: read-out: IZ. (In general: Agar diffusion results depend on both activity and mobility in agar.)
The subject of test [3] is Bacillus cereus. Briefly: Bactericidal activity against Bacillus cereus ATCC 11778 after 24 hrs by CFU counting assay. The settings on record: ATCC 11778, 24 h. The method, boiled down: as §1
The test system of test [4] is Staphylococcus aureus. Briefly: Antibacterial activity against methicillin-resistant Staphylococcus aureus BW61 after 24 hrs by broth microdilution method. As to conditions: BW61, 24 h. The method, boiled down: (§2)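 MIC (lowest concentration preventing growth) determined per CLSI specifications, with fosfomycin, ceftriaxone, ciprofloxacin and chloramphenicol run as reference drugs; S. aureus ATCC 29213 used as quality-control strain.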
(In general: In broth dilution the organism is exposed to a series of concentrations in liquid medium.)

For test [5], the system named is Escherichia coli. Briefly: Antibacterial activity against multidrug-resistant Escherichia coli BW54 after 24 hrs by broth microdilution method. As to conditions: BW54, 24 h. The method, boiled down: as §2
Test [6] concerns Staphylococcus aureus. Briefly: Antibacterial activity against Staphylococcus aureus ATCC 29213 after 24 hrs by broth microdilution method. The settings on record: ATCC 29213, 24 h. The method, boiled down:
as §2

In test [7] the test system is Escherichia coli. Briefly: Antibacterial activity against multidrug-resistant Escherichia coli BW54 at 10 ug by disc diffusion method. The settings on record: for zone of inhibition at 10 µg/disc: read-out: IZ.
Test [8] has as its system Bacillus cereus. Briefly: Antibacterial activity against Bacillus cereus ATCC 11778 after 24 hrs by broth microdilution method. The settings on record: ATCC 11778, 24 h. The method, boiled down: as §2
Test [9] has as its system Stenotrophomonas maltophilia. Briefly: Antibacterial activity against multidrug-resistant Stenotrophomonas maltophilia D457R at 10 ug by disc diffusion method.
Test [10] deals with Escherichia coli. Briefly: Antibacterial activity against ESBL-producing Escherichia coli BW55 at 10 ug by disc diffusion method. The settings on record: for zone of inhibition at 10 µg/disc: read-out: IZ.
The subject of test [11] is Acinetobacter haemolyticus. Briefly: Antibacterial activity against vancomycin-resistant Acinetobacter haemolyticus BW62 at 10 ug by disc diffusion method. As to conditions: for zone of inhibition at 10 µg/disc: read-out: IZ.
The subject of test [12] is Escherichia coli. Briefly: Bactericidal activity against multidrug-resistant Escherichia coli BW54 after 24 hrs by CFU counting assay. As to conditions: BW54, 24 h. The method, boiled down:
as §1

Test [13] relates to Pseudomonas aeruginosa. Briefly: Antibacterial activity against multidrug-resistant Pseudomonas aeruginosa PAO1 at 10 ug by disc diffusion method. The settings on record: read-out: IZ.
In test [14] the test system is Acinetobacter haemolyticus. Briefly: Bactericidal activity against vancomycin-resistant Acinetobacter haemolyticus BW62 after 24 hrs by CFU counting assay. As to conditions: BW62, 24 h. The method, boiled down: as §1
In test [15] the test system is Stenotrophomonas maltophilia. Briefly: Bactericidal activity against multidrug-resistant Stenotrophomonas maltophilia D457R after 24 hrs by CFU counting assay. The method, boiled down: as §1
Test [16] relates to Escherichia coli. Briefly: Antibacterial activity against ESBL-producing Escherichia coli BW55 after 24 hrs by broth microdilution method. As to conditions: BW55, 24 h. The method, boiled down:
as §2

For test [17], the system named is Pseudomonas aeruginosa. Briefly: Antibacterial activity against multidrug-resistant Pseudomonas aeruginosa PAO1 after 24 hrs by broth microdilution method. As to conditions: PAO1, 24 h. The method, boiled down: as §2
The subject of test [18] is Staphylococcus aureus. Briefly: Bactericidal activity against Staphylococcus aureus ATCC 29213 after 24 hrs by CFU counting assay. As to conditions: ATCC 29213, 24 h. The method, boiled down:
as §1

Test [19] deals with Bacillus cereus. Briefly: Antibacterial activity against Bacillus cereus ATCC 11778 at 10 ug by disc diffusion method. As to conditions: for zone of inhibition at 10 µg/disc: read-out: IZ.
Test [20] has as its system Acinetobacter haemolyticus. Briefly: Antibacterial activity against vancomycin-resistant Acinetobacter haemolyticus BW62 after 24 hrs by broth microdilution method. As to conditions: BW62, 24 h. The method, boiled down: as §2
For test [21], the system named is Pseudomonas aeruginosa. Briefly: Bactericidal activity against multidrug-resistant Pseudomonas aeruginosa PAO1 after 24 hrs by CFU counting assay. The settings on record: PAO1, 24 h. The method, boiled down:
as §1

Test [22] concerns Escherichia coli. Briefly: Bactericidal activity against ESBL-producing Escherichia coli BW55 after 24 hrs by CFU counting assay. As to conditions: BW55, 24 h. The method, boiled down:
as §1

Test [23] concerns Stenotrophomonas maltophilia. Briefly: Antibacterial activity against multidrug-resistant Stenotrophomonas maltophilia D457R after 24 hrs by broth microdilution method. The method, boiled down: as §2

For orientation: MBC means the smallest concentration meeting the test's criterion for killing. Usually MIC stands for the lowest concentration found to suppress growth. High values mean a less susceptible organism, low ones a more susceptible organism. `C[C@](O)(CCl)P(=O)(Oc1ccccc1)Oc1ccccc1`: the MBC was 256 µg/mL (≈ 784 µM) in [1]; 128 µg/mL (≈ 392 µM) in test [3]; at least 256 µg/mL in test [12]; at least 256 µg/mL in test [14]; at least 256 µg/mL in [15]; at least 256 µg/mL in [18]. Moreover, the MBC in test [21] and in test [22] was 256 µg/mL (≈ 784 µM) throughout. For the same compound, the zone of inhibition at 10 µg/disc in [2] is 9 mm; in test [7], 8 mm; in test [10], 7 mm; in test [11], 8 mm; in test [13], 7 mm; in [19], 12 mm. In addition, the MIC in test [4] was determined as 128 µg/mL (≈ 392 µM); in test [5] it was 128 µg/mL (≈ 392 µM); in [6], 128 µg/mL (≈ 392 µM); in test [8], 64 µg/mL (≈ 196 µM); in test [16] it was 64 µg/mL (≈ 196 µM); in [17], 64 µg/mL (≈ 196 µM). The MIC in [20] is 64 µg/mL (≈ 196 µM); in [23], 128 µg/mL (≈ 392 µM). The result in [9] was inactive.

Turning to `C[C@@H]1O[C@@H]1P(=O)(O)O` [FOSFOMYCIN], the MBC came out at 32 µg/mL (≈ 232 µM) in test [1]; 32 µg/mL (≈ 232 µM) in test [3]; 32 µg/mL (≈ 232 µM) in [12]; 128 µg/mL (≈ 927 µM) in test [14]; 256 µg/mL (≈ 1850 µM) in test [15]; 64 µg/mL (≈ 464 µM) in [18]. For the same compound, the values for the MBC in test [21] and in test [22] were 64 µg/mL (≈ 464 µM) and 128 µg/mL (≈ 927 µM), respectively. The MIC was 64 µg/mL (≈ 464 µM) in test [4]; 32 µg/mL (≈ 232 µM) in [5]; 8 µg/mL (≈ 57.9 µM) in test [6]; 32 µg/mL (≈ 232 µM) in [8]; 32 µg/mL (≈ 232 µM) in test [16]; 64 µg/mL (≈ 464 µM) in test [17]. Also, the MIC in [20] is 128 µg/mL (≈ 927 µM); in test [23] it was 256 µg/mL (≈ 1850 µM).

As to `O=P(Oc1ccccc1)(Oc1ccccc1)[C@](O)(CCl)c1ccc(Cl)cc1`, the MBC in test [1] is 64 µg/mL (≈ 151 µM); in test [3], 32 µg/mL (≈ 75.6 µM); in test [12] it was 64 µg/mL (≈ 151 µM); in test [14], 128 µg/mL (≈ 302 µM); in test [15], 64 µg/mL (≈ 151 µM); in test [18], 64 µg/mL (≈ 151 µM). Further, the MBC in [21] is 128 µg/mL (≈ 302 µM); in test [22], 64 µg/mL (≈ 151 µM). Besides, the zone of inhibition at 10 µg/disc in test [2] amounted to 9 mm; in [7], 9 mm; in [9] (read-out: IZ), 11 mm; in [10] it was 10 mm; in test [11], 7 mm; in [13] it was 10 mm. Besides, the zone of inhibition at 10 µg/disc in test [19] amounted to 9 mm. The MIC came to 32 µg/mL (≈ 75.6 µM) in test [4]; 64 µg/mL (≈ 151 µM) in test [5]; 32 µg/mL (≈ 75.6 µM) in test [6]; 32 µg/mL (≈ 75.6 µM) in [8]; 32 µg/mL (≈ 75.6 µM) in [16]; 128 µg/mL (≈ 302 µM) in test [17]. In addition, the MIC in test [20] came out at 64 µg/mL (≈ 151 µM); in test [23], 32 µg/mL (≈ 75.6 µM).

Regarding `CC1(C)COP(=O)([C@@](O)(CCl)c2ccccc2)OC1`, the outcome in test [2], in [7], in test [9], in [10] and in test [11] was inactive. For the same compound, the zone of inhibition at 10 µg/disc was determined as 6 mm in test [13] and 7 mm in [19].

Regarding `O=C(N[C@H](CO)[C@H](O)c1ccc([N+](=O)[O-])cc1)C(Cl)Cl` [CHLORAMPHENICOL], the MBC in test [1] was 128 µg/mL (≈ 396 µM); in test [3], 64 µg/mL (≈ 198 µM); in test [12], at least 256 µg/mL; in test [14], at least 256 µg/mL; in test [15], at least 256 µg/mL; in test [18] it was 64 µg/mL (≈ 198 µM). For the same compound, the minimum bactericidal concentration (MBC) was at least 256 µg/mL in test [21] and 128 µg/mL (≈ 396 µM) in [22]. For the same compound, the MIC was 16 µg/mL (≈ 49.5 µM) in test [4]; 128 µg/mL (≈ 396 µM) in test [5]; 8 µg/mL (≈ 24.8 µM) in [6]; 0.5 µg/mL (≈ 1.55 µM) in [8]; 8 µg/mL (≈ 24.8 µM) in test [16]; at least 256 µg/mL in [17]. In addition, the MIC in test [20] and in test [23] was 128 µg/mL (≈ 396 µM) each time.

As for `O=P(Oc1ccccc1)(Oc1ccccc1)[C@@]1(O)c2ccccc2C[C@@H]1Cl` (mixture of isomers), the MBC in test [1], in test [3], in [12], in [14], in test [15] and in test [18] was 256 µg/mL each time. The MBC in test [21] and in test [22] was 256 µg/mL each time. Further, the figures for the zone of inhibition at 10 µg/disc in [2], in test [10] and in test [13] were 5 mm, 8 mm and 9 mm, respectively. Further, the MIC in [4] stood at 256 µg/mL; in test [5], 128 µg/mL; in test [6], 256 µg/mL; in [8], 128 µg/mL; in test [16], 128 µg/mL; in [17], 128 µg/mL. In addition, the MIC in test [20] and in [23] was 128 µg/mL in each case. In addition, the outcome in test [7], in [9], in [11] and in [19] was inactive.
